The source of these data is ChEMBL document CHEMBL1129082, “Approaches to short-acting neuromuscular blocking agents: nonsymmetrical bis-tetrahydroisoquinolinium mono- and diesters” (1996).

The test system of test [1] is Felis catus. The experiment in a line: Effective dose for anesthetized cats. It is filed as functional. The method in brief:
(§1)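 Cats kept under chloralose anesthesia, with supplemental iv doses as needed. Trachea cannulated and ventilated with room air at 20 mL/kg and 20 strokes/min. Arterial pressure taken from a right femoral artery cannula, and heart rate from the ECG. Core temperature held at 37-38 °C by radiant heat.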

Test [2] has as its system Felis catus. As to the kind of experiment: Vagal response in anesthetized cats; '++ ' means significant inhibition at ED95 or slightly higher doses. The test is classed as functional, organism-based. The method in brief: (§2)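 Chloralose-anesthetized, ventilated cats kept at 37-38 °C. Nerve stimulated for 10 s every 5 min at 20 Hz, 0.5 ms, supramaximal 10-15 V. Heart rate from the ECG and arterial pressure via a femoral cannula used as the vagal read-out.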

The subject of test [3] is Felis catus. The experiment in a line: Blockade duration is the time from injection to 95% control in anesthetized cats; Range is 7-8 min. The test is classed as functional. In short, it runs like this:
as §1

Test [4] relates to Felis catus. The experiment in a line: Effective dose for anesthetized cats; Range is 0.7-0.8 mg/Kg. It is filed as functional. In short, it runs like this:
as §1

Test [5] has as its system Felis catus. The experiment in a line: Vagal response in anesthetized cats; '++++ ' means significant inhibition in the absence of neuromuscular blockade. The test is classed as functional, organism-based. In short, it runs like this:
as §2

In test [6] the test system is Felis catus. As to the kind of experiment: Blockade duration is the time from injection to 95% control in anesthetized cats. It is filed as functional. The method in brief: as §1
The subject of test [7] is Felis catus. The experiment in a line: Vagal response in anesthetized cats. The test is classed as functional. In short, it runs like this:
as §2

In test [8] the test system is Felis catus. As to the kind of experiment: Effective dose for anesthetized cats; Range is 0.3-0.5 mg/Kg. It is filed as functional. In short, it runs like this: as §1
Test [9] concerns Felis catus. As to the kind of experiment: Neuromuscular blocking property by neostigmine reversal in anesthetized cats at dose of 0.55 mg/Kg; Not recorded. The test is classed as functional, organism-based.
The test system of test [10] is Felis catus. As to the kind of experiment: Blockade duration is the time from injection to 95% control in anesthetized cats; Range is 8-12 min. The test is classed as functional. The method in brief:
as §1

Test [11] concerns Felis catus. The experiment in a line: Effective dose for anesthetized cats; Range is 0.12-0.20 mg/Kg. It is filed as functional. In short, it runs like this: as §1
Test [12] deals with Felis catus. As to the kind of experiment: Vagal response in anesthetized cats; '+++ ' means significant inhibition at doses that produce neuromuscular blockade. The test is classed as functional, organism-based. In short, it runs like this:
(§3)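 Anesthetized cats given supplemental iv α-chloralose as needed, tracheally cannulated and ventilated with room air (20 mL/kg, 20 strokes/min), core temperature held at 37–38 °C. Right vagus crushed distal to the nodose ganglia and stimulated for 10 s every 5 min (20 Hz, 0.5 ms, 10–15 V supramaximal). Femoral arterial pressure recorded; heart rate taken from the ECG.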

The subject of test [13] is Felis catus. The experiment in a line: Effective dose for anesthetized cats; Range is 0.5-0.7 mg/Kg. It is filed as functional. The method in brief: as §1
Test [14] has as its system Felis catus. As to the kind of experiment: Blockade duration is the time from injection to 95% control in anesthetized cats; Range is 8-9 min. It is filed as functional. The method in brief:
as §1

Test [15] deals with Felis catus. As to the kind of experiment: Effective dose for anesthetized cats; Range is 0.3-0.4 mg/Kg. It is filed as functional.
Test [16] deals with Felis catus. As to the kind of experiment: Blockade duration is the time from injection to 95% control in anesthetized cats; Range is 12-13 min. It is filed as functional.
The test system of test [17] is Felis catus. As to the kind of experiment: Effective dose for anesthetized cats; Range is 4-7 mg/Kg. It is filed as functional.
For test [18], the system named is Felis catus. The experiment in a line: Vagal response in anesthetized cats; '++++' means significant inhibition in the absence of neuromuscular blockade. It is filed as functional, organism-based. The method in brief: as §3

Regarding `COc1ccc(C[C@@H]2c3cc(OC)c(OC)cc3CC[N+]2(C)CCCCCCCCCCCOC(=O)CC[N+]2(C)CCc3cc(OC)c(OC)cc3C2)cc1OC.[I-].[I-]` (some centres not stated), the ED95 with Felis catus [1] came out at 0.3 mg/kg. For the same compound, the Vagal response result in the test on Felis catus [2] is on record as “significant inhibition at ED95 or slightly higher doses”. In the test with Felis catus [3], this compound returned a Blockade duration of 8 min.

In the test with Felis catus [4], `C=CC[N+]1(CCC(=O)OCCCCCCCCC[N+]2(CC=C)CCc3cc(OC)c(OC)cc3[C@H]2Cc2ccc(OC)c(OC)c2)CCc2c(cc(OC)c(OC)c2OC)C1.[Br-].[Br-]` (some centres not stated) returned an ED95 of 0.7 mg/kg. In the test on Felis catus [3], this compound yielded a Blockade duration of 8 min. Also, the Vagal response result in the test on Felis catus [5] is given as “significant inhibition in the absence of neuromuscular blockade”.

In the test with Felis catus [6], `COc1ccc(C[C@@H]2c3cc(OC)c(OC)cc3CC[N+]2(C)CCCCCCCCCOC(=O)CC[N+]2(C)CCc3c(cc(OC)c(OC)c3OC)C2)cc1OC.[I-].[I-]` (some centres not stated) returned a Blockade duration of 10 min. This compound also returned an ED95 in the test on Felis catus [1] of 0.26 mg/kg. In addition, the Vagal response entry in the test on Felis catus [2] is listed as “significant inhibition at ED95 or slightly higher doses”.

`COc1ccc(C[C@@H]2c3cc(OC)c(OC)cc3CC[N+]2(C)CCC(=O)OCCCCCOC(=O)CC[N+]2(C)CCc3cc(OC)c(OC)cc3[C@H]2Cc2ccc(OC)c(OC)c2)cc1OC.O=S(=O)([O-])c1ccccc1.O=S(=O)([O-])c1ccccc1` (some centres not stated) had a Blockade duration in the test with Felis catus [6] of 14.6 min. Further, the ED95 in the test on Felis catus [1] amounted to 0.16 mg/kg. For the same compound, in the test on Felis catus [7], the Vagal response was found to be 0.

Take `COc1cc2c(c(OC)c1OC)C[N+](C)(CCC(=O)OCCCCCCOC(=O)CC[N+]1(C)CCc3cc(OC)c(OC)c(OC)c3C1)CC2.[I-].[I-]` (configuration not stated): the Blockade duration in the test on Felis catus [6] worked out at 8 min. Further, the Vagal response result with Felis catus [2] was “significant inhibition at ED95 or slightly higher doses”. The same compound registered an ED95 with Felis catus [8] of 0.3 mg/kg.

On to `COc1ccc(C[C@@H]2c3cc(OC)c(OC)cc3CC[N+]2(C)CCCCCCCCCOC(=O)CC[N+]2(C)CCc3cc(OC)c(OC)cc3[C@H]2Cc2ccc(OC)c(OC)c2)cc1OC.[I-].[I-]` (some centres not stated), for which, in the test with Felis catus [6], the Blockade duration turned out to be 15 min. Further, the Neostigmine reversal result with Felis catus [9] is “Not recorded”. The compound further had an ED95 in the test with Felis catus [1] of 0.1 mg/kg. The compound further returned a Vagal response with Felis catus [7] of 0.

Take `COc1ccc(C[C@@H]2c3cc(OC)c(OC)cc3CC[N+]2(C)CCC(=O)OCCCCCCOC(=O)CC[N+]2(C)CCc3c(cc(OC)c(OC)c3OC)C2)cc1OC.[I-].[I-]` (some centres not stated): the Blockade duration with Felis catus [10] turned out to be 12 min. In the test on Felis catus [7], the Vagal response worked out at 0. The compound also registered an ED95 in the test with Felis catus [11] of 0.12 mg/kg.

`COc1ccc(C[C@@H]2c3cc(OC)c(OC)cc3CC[N+]2(C)CCCCOC(=O)CCCCOC(=O)CC[N+]2(C)CCc3cc(OC)c(OC)c(OC)c3C2)cc1OC.[I-].[I-]` (some centres not stated) displayed a Blockade duration with Felis catus [6] of 8 min. In the test on Felis catus [1], this compound returned an ED95 of 0.5 mg/kg. Also, in the test with Felis catus [12], the Vagal response result is reported as “significant inhibition at doses that produce neuromuscular blockade”.

Turning to `COc1ccc(C[C@@H]2c3cc(OC)c(OC)cc3CC[N+]2(C)CCCCCCCCCCCOC(=O)CC[N+]2(C)CCc3c(cc(OC)c(OC)c3OC)C2)cc1OC.[I-].[I-]` (some centres not stated), the Vagal response result with Felis catus [2] is on record as “significant inhibition at ED95 or slightly higher doses”. The compound further had an ED95 in the test on Felis catus [13] of 0.5 mg/kg. Also, the Blockade duration in the test on Felis catus [14] amounted to 9 min.

With `COc1ccc(C[C@@H]2c3cc(OC)c(OC)cc3CC[N+]2(C)CCCCCCCCCOC(=O)CC[N+]2(C)CCC34c5c6ccc(OC)c5OC3[C@@H](OC)C=CC4[C@H]2C6)cc1OC.[I-].[I-]` (some centres not stated), in the test on Felis catus [15], the ED95 was determined as 0.3 mg/kg. The Blockade duration in the test on Felis catus [16] was 13 min. The Vagal response entry in the test with Felis catus [12] was “significant inhibition at doses that produce neuromuscular blockade”.

Compound `C=CC[N+]1(CCCCCCCCCOC(=O)CC[N+]2(C)CCC34c5c6ccc(OC)c5OC3[C@@H](OC)C=CC4[C@H]2C6)CCc2cc(OC)c(OC)cc2[C@H]1Cc1ccc(OC)c(OC)c1.[Br-].[Br-]` (some centres not stated) came in with a Blockade duration in the test with Felis catus [6] of 3 min. This compound had an ED95 in the test on Felis catus [17] of 4 mg/kg. Besides, in the test on Felis catus [18], the Vagal response entry is reported as “significant inhibition in the absence of neuromuscular blockade”.

Consider `COc1ccc(C[C@@H]2c3cc(OC)c(OC)cc3CC[N+]2(C)CCCCCCCCCCCOC(=O)CC[N+]2(C)CCc3cc(OC)c(OC)c(OC)c3C2)cc1OC.[I-].[I-]` (some centres not stated), for which the ED95 in the test on Felis catus [15] amounted to 0.3 mg/kg. Further, the Blockade duration in the test with Felis catus [6] came out at 8 min. In the test with Felis catus [2], the Vagal response entry is listed as “significant inhibition at ED95 or slightly higher doses”.
